Counter-ions that a name gives are not always drawn.

Data on ten compounds can be found in ChEMBL document CHEMBL1149189, “In vitro antimalarial activity of a series of cationic 2,2'-bipyridyl- and 1,10-phenanthrolineplatinum(II) benzoylthiourea complexes” (J Med Chem, 2004).

The first experiment deals with Ferriprotoporphyrin IX.
Settings: not given
For `O=C(NC(=S)N(CCO)CCO)c1ccccc1`, the “Log K” value was “No association”. Same read-out and setting: with `c1ccc(-c2ccccn2)nc1` the entry was “No association”; with `Cc1ccnc(-c2cc(C)ccn2)c1`, “No association”.

A further experiment deals with CHO. The experiment is described as follows: In vitro cytotoxicity against CHO cells was determined using MTT colorimetric assay. Format: functional, cell-based. To be noted: Cricetulus griseus. In a few lines: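 Chinese hamster ovary cells; MTT colorimetric read-out. Compounds dissolved as 2 mg/mL stocks in water, then diluted in medium as six serial 10-fold dilutions, final 100 µg/mL to 1 ng/mL. Emetine dihydrochloride as positive control. IC50 from nonlinear dose–response curve fitting; mean ± standard deviation of two independent experiments, each in triplicate.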
The term IC50 denotes the concentration at which inhibition is half-maximal. Regarding `CC[C@H]1CN2CCc3cc(OC)c(OC)cc3[C@@H]2C[C@@H]1C[C@H]1NCCc2cc(OC)c(OC)cc21` [EMETINE HYDROCHLORIDE], 139 nM corresponded to half-maximal inhibition (IC50).

The next experiment concerns Ferriprotoporphyrin IX.
Settings: not given
This is another data set of the same source.
With `O=[N+]([O-])c1cc2cccnc2c2ncccc12`, the Log K was found to be 2.88. Regarding `Clc1cc2cccnc2c2ncccc12`, the Log K is 3.01. Same read-out and setting: the same measure for `CCN(CC)CCN(CCN(CC)CC)C(=S)NC(=O)c1ccccc1`: 1.93; for `Cc1cnc2c(ccc3c(C)c(C)cnc32)c1C`: 3.32. On the same count and under the same terms, with `Cc1cc2cccnc2c2ncccc12` the figure was 2.93; with `Cc1ccnc2c1ccc1cccnc12`, 3.22.
